The source made the active and inactive calls. The calls are words filed in the database; no cut-off is given here.

This is an account of results in ChEMBL document CHEMBL1158477, “Synthesis, in vivo evaluation, and molecular modeling studies of new pyrazolo[5,1-c][1,2,4]benzotriazine 5-oxide derivatives. Identification of a bifunctional hydrogen bond area related to the inverse agonism” (J Med Chem, 2009).

Assay [1] deals with Mus musculus. The assay is described as follows: Anxiogenic activity in CD1 albino mouse at 1 mg/kg, po after 30 mins by light/dark box test. The class given is functional, organism-based. Details: dose 1 mg/kg. The procedure, abridged:
(§1)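 Male CD-1 mice (22-24 g) given test substance po in 1% CMC (10 mL/kg), tested 30 min later in a light/dark box. Transfers between compartments and time spent in the illuminated side were measured. Values are mean ± SEM of 15-20 mice; compared with controls.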

Assay [2] deals with Mus musculus. The assay can be described thus: Effect on motor coordination in CD1 albino mouse assessed as number of falls form rotarod at 10 mg/kg, po […] measured for 30 seconds after 30 mins of dosing by rotarod test. The class given is functional. The procedure, abridged:
(§2)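 Rota-rod in male CD-1 mice with a pretest. Test substance given po in 1% CMC; falls from the rotating rod counted over 30 s, assessed 30 min after treatment.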
In general terms: Falling from the rotarod earlier than controls is read as motor impairment.

In assay [3] the test system is Mus musculus. The assay is described as follows: Anxiogenic activity in CD1 albino mouse at 3 mg/kg, po after 30 mins by light/dark box test. In kind it is functional, organism-based. Also noted: dose 3 mg/kg. The procedure, abridged:
as §1

Assay [4] concerns Mus musculus. The assay is described as follows: Anxiogenic activity in CD1 albino mouse at 3 mg/kg, po after 30 mins by light/dark box test in presence of flumazenil. In kind it is functional, organism-based. Details: dose 3 mg/kg. The method, boiled down: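 Light/dark box in male CD-1 mice. Test substance given po in 1% CMC 30 min before the test, with flumazenil 100 mg/kg ip (saline) co-treatment. Transfers between compartments and time in the lit side recorded. Mean ± SEM of 15-20 mice.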

For assay [5], the system named is Mus musculus. The assay can be described thus: Anticonvulsant activity against pentylenetetrazole-induced shock in CD1 albino mouse assessed as shock latency at 10 mg/kg, po preincubated for 30 mins before pentylenetetrazole challenge measured for 30 mins (RVb=253.1 +/- 13 seconds). In kind it is functional.
Assay [6] concerns Mus musculus. The assay can be described thus: Effect on ethanol-induced sleeping time in CD1 albino mouse assessed as increase in duration of loss of righting reflex at 3 mg/kg, po preincubated 30 mins before ethanol challenge. The class given is functional, organism-based. Details: dose 3 mg/kg.
Assay [7] relates to Mus musculus. The assay can be described thus: Anticonvulsant activity against pentylenetetrazole-induced convulsions in CD1 albino mouse assessed as convulsion latency at 3 mg/kg, po preincubated for 30 mins before pentylenetetrazole challenge measured for 30 mins (RVb=599 +/- 37.6 seconds). The class given is functional.
Assay [8] relates to Mus musculus. The assay is described as follows: Anticonvulsant activity against pentylenetetrazole-induced convulsions in CD1 albino mouse assessed as convulsion latency at 10 mg/kg, po preincubated for 30 mins before pentylenetetrazole challenge measured for 30 mins (RVb=599 +/- 37.6 seconds). The class given is functional.
For the next assay, the species on record is Bos taurus. The assay can be described thus: Displacement of [3H]flumazenil from GABAA/Benzodiazepine receptor in bovine brain at 10 uM. The procedure, abridged: (§3)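 Bovine brain membranes; displacement of specific [3H]flumazenil (Ro15-1788) binding. Percent inhibition measured at 10 μM; Ki determined only when inhibition at that concentration exceeded 80%. Ki given as mean ± SEM of five determinations.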
(Displacement assays read how much labelled ligand stays bound in the presence of the test substance.)

In assay [9] the test system is Mus musculus. The assay can be described thus: Effect on explorative capacity in CD1 albino mouse assessed as curiosity-related number of head plugging activity on hole at 3 mg/kg, po after 30 mins by hole-board test. In kind it is functional. The method, boiled down:
(§4)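 Hole-board test in male CD-1 mice: animals placed singly on the board and allowed to explore panel and holes. Test run 30 min after po dosing in 1% CMC (10 mL/kg). Hole entries (curiosity) and plane movements (spontaneous motility) counted; 10 mice per group, compared with CMC controls.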

Assay [10] has as its system Mus musculus. The assay can be described thus: Effect on spontaneous motility in CD1 albino mouse assessed as number of movement on plane board at 3 mg/kg, po after 30 mins by hole-board test. The class given is functional. The procedure, abridged: as §4
For assay [11], the system named is Mus musculus. The assay can be described thus: Anticonvulsant activity against pentylenetetrazole-induced shock in CD1 albino mouse assessed as shock latency at 3 mg/kg, po preincubated for 30 mins before pentylenetetrazole challenge measured for 30 mins (RVb=253.1 +/- 13 seconds). The class given is functional.
For assay [12], the system named is Mus musculus. The assay can be described thus: Effect on spontaneous motility in CD1 albino mouse assessed as number of movement on plane board at 10 mg/kg, po after 30 mins by hole-board test. The class given is functional. The procedure, abridged: as §4
The test system of assay [13] is Mus musculus. The assay is described as follows: Anxiogenic activity in CD1 albino mouse at 10 mg/kg, po after 30 mins by light/dark box test. In kind it is functional, organism-based. Also noted: dose 10 mg/kg. The method, boiled down:
as §1

Assay [14] deals with Mus musculus. The assay is described as follows: Effect on learning and memory process in CD1 albino mouse assessed as improvement in retention latency at 3 mg/kg, po after 24 hrs by passive avoidance test. The class given is functional, organism-based. Details: dose 3 mg/kg. The method, boiled down:
(§5)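 Step-through passive avoidance in a two-compartment box (lit and dark compartments joined by a guillotine door). Male CD-1 mice dosed po (1% CMC) 30 min before training; retention tested 24 h later. Training and retention latencies recorded; mean ± SEM of 15-20 mice versus controls.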

Assay [15] has as its system Mus musculus. The assay can be described thus: Effect on learning and memory process in CD1 albino mouse assessed as improvement in retention latency at 1 mg/kg, po after 24 hrs by passive avoidance test. In kind it is functional, organism-based. Also noted: dose 1 mg/kg. The procedure, abridged: as §5
For assay [16], the system named is Mus musculus. The assay can be described thus: Anxiogenic activity in CD1 albino mouse at 30 mg/kg, po after 30 mins by light/dark box test. In kind it is functional, organism-based. Also noted: dose 30 mg/kg. The method, boiled down:
as §1

Assay [17] deals with Mus musculus. The assay can be described thus: Effect on ethanol-induced sleeping time in CD1 albino mouse assessed as increase in duration of loss of righting reflex at 10 mg/kg, po preincubated 30 mins before ethanol challenge. In kind it is functional, organism-based. Also noted: dose 10 mg/kg.
Assay [18] in a line: Displacement of [3H]flumazenil from GABAA/Benzodiazepine receptor in bovine brain. Details: species or system Bos taurus. The method, boiled down: as §3
In assay [19] the test system is Mus musculus. The assay is described as follows: Effect on motor coordination in CD1 albino mouse assessed as number of falls form rotarod at 3 mg/kg, po administered 60 mins before test measured for 30 seconds after 30 mins of drug infusion by rotarod test. In kind it is functional. The method, boiled down: as §2
For assay [20], the system named is Mus musculus. The assay is described as follows: Effect on explorative capacity in CD1 albino mouse assessed as curiosity-related number of head plugging activity on hole at 10 mg/kg, po after 30 mins by hole-board test. In kind it is functional. The procedure, abridged:
as §4

The test system of assay [21] is Mus musculus. The assay is described as follows: Effect on explorative capacity in CD1 albino mouse assessed as curiosity-related number of head plugging activity on hole at 30 mg/kg, po after 30 mins by hole-board test. In kind it is functional. Conditions: 30 mg/kg. The procedure, abridged:
as §4

The test system of assay [22] is Mus musculus. The assay is described as follows: Effect on spontaneous motility in CD1 albino mouse assessed as number of movement on plane board at 100 mg/kg, po after 30 mins by hole-board test. The class given is functional. The method, boiled down:
as §4

Assay [23] relates to Mus musculus. The assay is described as follows: Effect on motor coordination in CD1 albino mouse assessed as number of falls form rotarod at 30 mg/kg, po […] measured for 30 seconds after 30 mins of drug infusion by rotarod test. Conditions: 30 mg/kg. The class given is functional. The method, boiled down:
as §2

Assay [24] deals with Mus musculus. The assay can be described thus: Anticonvulsant activity against pentylenetetrazole-induced shock in CD1 albino mouse assessed as shock latency at 30 mg/kg, po preincubated for 30 mins before pentylenetetrazole challenge measured for 30 mins (RVb=253.1 +/- 13 seconds). In kind it is functional. Conditions: 30 mg/kg.
Assay [25] concerns Mus musculus. The assay can be described thus: Effect on explorative capacity in CD1 albino mouse assessed as curiosity-related number of head plugging activity on hole at 50 mg/kg, po after 30 mins by hole-board test. The class given is functional. The procedure, abridged:
as §4

Assay [26] concerns Mus musculus. The assay can be described thus: Anticonvulsant activity against pentylenetetrazole-induced convulsions in CD1 albino mouse assessed as convulsion latency at 30 mg/kg, po preincubated for 30 mins before pentylenetetrazole challenge measured for 30 mins (RVb=599 +/- 37.6 seconds). In kind it is functional. Particulars: 30 mg/kg.
Assay [27] concerns Mus musculus. The assay can be described thus: Effect on spontaneous motility in CD1 albino mouse assessed as number of movement on plane board at 30 mg/kg, po after 30 mins by hole-board test. Particulars: 30 mg/kg. In kind it is functional. The procedure, abridged:
as §4

Assay [28] deals with Mus musculus. The assay is described as follows: Effect on spontaneous motility in CD1 albino mouse assessed as number of movement on plane board at 50 mg/kg, po after 30 mins by hole-board test. In kind it is functional. The method, boiled down:
as §4

The subject of assay [29] is Mus musculus. The assay is described as follows: Effect on explorative capacity in CD1 albino mouse assessed as curiosity-related number of head plugging activity on hole at 100 mg/kg, po after 30 mins by hole-board test. In kind it is functional. The procedure, abridged:
as §4

For the compound `[O-][n+]1nc2c(I)cnn2c2cc(Oc3ccccc3)ccc21`, the outcome in the assay on Mus musculus [1], in the assay on Mus musculus [3], in the assay on Mus musculus [6], with Mus musculus [13], with Mus musculus [14] and with Mus musculus [15] was Active. In addition, the outcome with Mus musculus [16] and in the assay with Mus musculus [17] was Active. For the same compound, the Activity with Mus musculus [2] is 0.6; in the assay with Mus musculus [5], 243.6 s; in the assay with Mus musculus [7], 516.1 s; in the assay on Mus musculus [8], 345.5 s; in the assay listed under Bos taurus it was > 80%; in the assay on Mus musculus [9], 38. The Activity with Mus musculus [10] is reported as 73.2; in the assay with Mus musculus [11] it was 264.7 s; with Mus musculus [12], 63.8; in the assay on Mus musculus [19], 0.9; with Mus musculus [20] it was 39.8. Further, in the assay on Mus musculus [4], the result was inactive. The Ki (commonly the dissociation constant of the complex between target and ligand, obtained from inhibition or displacement) in assay [18] is 8.6 nM.
For the compound `CC(Oc1ccc2c(c1)n1ncc(I)c1n[n+]2[O-])c1ccccc1` (stereo in doubt; (+)-16), the Activity in the assay with Mus musculus [21] is 31.9; with Mus musculus [22], 80; with Mus musculus [2] (10 mg/kg), 2.5; in the assay with Mus musculus [5] (10 mg/kg) it was 543.7 s; in the assay with Mus musculus [8] (10 mg/kg), 733.5 s; with Mus musculus [23], 1.3. The Activity in the assay with Mus musculus [24] came to 345.3 s; in the assay with Mus musculus [12] (10 mg/kg), 55.5; with Mus musculus [25], 39.3; with Mus musculus [26], 607.7 s; in the assay with Mus musculus [27] it was 59.7; with Mus musculus [28], 62.9. Moreover, the Activity in the assay on Mus musculus [29] is recorded as 30.4; in the assay on Mus musculus [20] (10 mg/kg), 25.1. The compound further came in with an inhibition constant (Ki) in [18] of 605 nM.
For `CC(Oc1ccc2c(c1)n1ncc(I)c1n[n+]2[O-])c1ccccc1` (single isomer, unassigned; (-)), the Activity in the assay on Mus musculus [21] is reported as 34.5; with Mus musculus [22], 59.2; with Mus musculus [2] (10 mg/kg), 2; with Mus musculus [5] (10 mg/kg) it was 513 s; in the assay on Mus musculus [8] (10 mg/kg), 1078 s; in the assay with Mus musculus [23] it was 1.6. In addition, the Activity in the assay with Mus musculus [24] was 323.7 s; in the assay with Mus musculus [12] (10 mg/kg) it was 61.9; in the assay with Mus musculus [25] it was 13.3; in the assay on Mus musculus [26] it was 549.2 s; in the assay on Mus musculus [27] it was 56.8; in the assay on Mus musculus [28], 44. The Activity in the assay with Mus musculus [29] is recorded as 22.9; with Mus musculus [20] (10 mg/kg) it was 27. The compound also came in with a Ki in assay [18] of 2.1 nM.
